Tests used:
[1] = Intrinsic clearance in pooled cryopreserved human hepatocytes at 1 uM incubated up to 90 mins by LC-MS/MS analysis; type: ADME, cell-based, Hepatocyte; conditions: 1.5 h
Summary of the method: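 Metabolic stability was assessed in liver microsomes (rat, dog, human) and hepatocytes (dog, human). Intrinsic clearance was calculated as μL/min/g liver.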

[2] = Protein binding in rat plasma; type: ADME, cell-free; conditions: read-out: PPB (converted)
Summary of the method: (§1)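 Plasma protein binding was determined in rat, mouse and human plasma, expressed as % bound.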

[3] = Protein binding in mouse plasma; type: ADME, cell-free; conditions: read-out: PPB (converted); summary of the method: as §1
[4] = Protein binding in human plasma; type: ADME, cell-free; conditions: read-out: PPB (converted); summary of the method: as §1
[5] = Plasma clearance in Sprague-Dawley rat at 1 mg/kg, iv as bolus dose or 3 mg/kg, po administered through gavage measured up to 8 hrs by LC-MS/MS analysis; type: ADME, organism-based
Summary of the method: (§2)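 Rats (n = 3 per route) given a 1 mg/kg intravenous bolus or 3 mg/kg as an oral solution. Vehicle was 5% DMSO/95% (10% Kleptose). Plasma concentration was followed over time to derive PK parameters and oral bioavailability. Clearance was also expressed relative to liver blood flow.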

[6] = Blood clearance in Sprague-Dawley rat at 1 mg/kg, iv as bolus dose or 3 mg/kg, po administered through gavage measured up to 8 hrs by LC-MS/MS analysis; type: ADME, organism-based; conditions: whole blood; summary of the method: as §2
[7] = Plasma clearance in Sprague-Dawley rat at 1 mg/kg, iv as bolus dose or 3 mg/kg, po administered through gavage measured up to 8 hrs by LC-MS/MS analysis relative to liver blood flow; type: ADME, organism-based; conditions: in vivo; summary of the method: as §2
[8] = Volume of distribution at steady state in Sprague-Dawley rat at 1 mg/kg, iv as bolus dose or 3 mg/kg, po administered through gavage measured up to 8 hrs by LC-MS/MS analysis; type: ADME, organism-based; conditions: in vivo, read-out: Vdss; summary of the method: as §2
[9] = Cmax in Sprague-Dawley rat at 1 mg/kg, iv as bolus dose by LC-MS/MS analysis; type: ADME, organism-based; design: dose 1 mg/kg, route intravenous; conditions: in vivo; summary of the method: as §2
[10] = Cmax in Sprague-Dawley rat at 3 mg/kg, po administered through gavage by LC-MS/MS analysis; type: ADME, organism-based; design: dose 3 mg/kg, route oral; conditions: in vivo; summary of the method: as §2
[11] = Mean residence time in Sprague-Dawley rat at 1 mg/kg, iv as bolus dose or 3 mg/kg, po administered through gavage by LC-MS/MS analysis; type: ADME, organism-based; conditions: in vivo; summary of the method: as §2
[12] = AUC (0 to infinity) in Sprague-Dawley rat at 1 mg/kg, iv as bolus dose by LC-MS/MS analysis; type: ADME, organism-based; design: dose 1 mg/kg, route intravenous, time infinity; conditions: in vivo; summary of the method: as §2
[13] = AUC (0 to infinity) in Sprague-Dawley rat at 3 mg/kg, po administered through gavage by LC-MS/MS analysis; type: ADME, organism-based; design: dose 3 mg/kg, route oral, time infinity; conditions: in vivo; summary of the method: as §2
[14] = Oral bioavailability in Sprague-Dawley rat at 3 mg/kg administered through gavage measured up to 8 hrs by LC-MS/MS analysis; type: ADME, organism-based; conditions: in vivo; summary of the method: as §2
[15] = Tmax in Sprague-Dawley rat at 3 mg/kg, po administered through gavage by LC-MS/MS analysis; type: ADME, organism-based; conditions: in vivo; summary of the method: as §2
Mus musculus [16] = assay: Anti-inflammatory activity in DBA/1 OlaHsd mouse immunized with bovine type2 collagen in Freund's complete adjuvant assessed as reduction in AUC of clinical arthritis score at 10 mg/kg, po bid administered starting on day 22 post immunization until day 33 post immunization relative to control; type: functional; design: scale not given: the % may be the effect or the level left; conditions: in the assay text read “until day 34 post immunization” for “until day 33 post immunization”
Summary of the method: (§3)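 Semiestablished CIA design. Mice received bovine type II collagen at day 0 with a boost at day 21. Dosing at 10 mg/kg PO bid ran from day 22 to day 34, in 5% DMSO/95% (10% kleptose), n = 10 per group; normal controls n = 4. Paws were scored daily for erythema and swelling (0–5), summarized as AUC. Body weight was tracked over time.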

[17] = AUC in DBA/1 OlaHsd mouse immunized with bovine type2 collagen in Freund's complete adjuvant at 10 mg/kg, po bid administered starting on day 22 post immunization measured on day 31 post immunization; type: ADME, organism-based; conditions: in vivo
Summary of the method: (§4)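 Blood drug levels were measured on study day 31 in CIA mice dosed at 10 mg/kg PO bid (n = 10), with vehicle 5% DMSO/95% (10% kleptose). AUC and Cmax were derived from these levels. Time above EC50 was judged against the human whole-blood IFNγ assay EC50 and the anti-CD3 mouse PK/PD EC50.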

[18] = Cmax in DBA/1 OlaHsd mouse immunized with bovine type2 collagen in Freund's complete adjuvant at 10 mg/kg, po bid administered starting on day 22 post immunization measured on day 31 post immunization; type: ADME, organism-based; design: dose 10 mg/kg, route oral; conditions: in vivo; summary of the method: as §4
Mus musculus [19] = assay: Time duration for free plasma concentration stays above invivo EC50 in DBA/1 OlaHsd mouse immunized with bovine type2 collagen in Freund's complete adjuvant at 10 mg/kg, po bid administered starting on day 22 post immunization measured on day 31 post immunization; type: ADME, organism-based; conditions: in vivo; summary of the method: as §4
[20] = Toxicity in DBA/1 OlaHsd mouse immunized with bovine type2 collagen in Freund's complete adjuvant assessed as body weight loss at 10 mg/kg, po bid administered starting on day 22 post immunization measured on day 26 post immunization; type: organism-based; conditions: in vivo; summary of the method: as §3
Mus musculus [21] = assay: Time duration for free plasma concentration stays above invitro EC50 for human whole blood in DBA/1 OlaHsd mouse immunized with bovine type2 collagen in Freund's complete adjuvant at 10 mg/kg, po bid administered starting on day 22 post immunization measured on day 31 post immunization; type: ADME, organism-based; conditions: in vivo; summary of the method: as §4
Mus musculus [22] = organism: Mus musculus; assay: animal or person; conditions: C57BL/6J
Mus musculus [23] = organism: Mus musculus; assay: animal or person; conditions: C57BL/6J; remark: listed apart in the source

SMILES: CCNC(=O)Nc1ccc(-c2nc(N3CCOC[C@@H]3C)c3c(n2)C(C)(C)S(=O)(=O)C3)cc1
- CLH [1]: <= 0.5 microL/min/g
- fraction unbound [2]: 0.31
- fraction unbound [3]: 0.11
- fraction unbound [4]: 0.19
- clearance [5]: 2.94 L/h/kg
- clearance [6]: 2.46 L/h/kg
- CL [7]: 45%
- Vd [8]: 3.1 L/kg
- Cmax [9]: 0.71 µM
- Cmax [10]: 0.43 µM
- MRT [11]: 66 min
- AUC(0-inf) [12]: 760 nM·h
- AUC(0-inf) [13]: 1000 nM·h
- bioavailability [14]: 44%
- Tmax [15]: 30 min
- Activity (Mus musculus [16]): 59%
- AUC [17]: 14000 nM·h
- Cmax [18]: 1.7 µM
- Time (Mus musculus [19]): <= 8 hr
- Activity [20]: Non-Toxic
- Time (Mus musculus [21]): <= 8 hr
- EC50 (Mus musculus [22]): 0.055 µM
- EC50 (Mus musculus [23]): 0.22 µM

— ChEMBL document CHEMBL4431376, “CZ415, a Highly Selective mTOR Inhibitor Showing in Vivo Efficacy in a Collagen Induced Arthritis Model” (ACS Med Chem Lett, 2016)
